SMILES strings stand for the structures. Values after ≈ are worked out from the molar mass of the structure shown. Active and inactive are the calls of the source. The rule behind the calls is not given here.

For one assay, the system named is Bipolaris maydis. Briefly: Antifungal activity against Cochliobolus heterostrophus assessed as inhibition of radial growth on potato dextrose. The assay is classed as functional, organism-based. The method, boiled down: (§1)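 Radial growth inhibition on potato dextrose or Czapek agar across 100-0.1 mg L-1. ED50 calculated for each compound.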
For another assay, the system named is Botrytis cinerea. In words: Antifungal activity against Botryotinia fuckelianaassessed as inhibition of radial growth on potato dextrose. The assay is classed as functional, organism-based. The method, boiled down:
as §1

In the next assay the test system is Pyrenophora teres. Briefly: Antifungal activity against Pyrenophora teres assessed as inhibition of radial growth on potato dextrose. The assay is classed as functional, organism-based.
Assay [1] relates to Uromyces appendiculatus. In words: Fungicidal activity against Uromyces appendiculatus inoculated in Phaseolus vulgaris placed in growth room after 24 hr incubation assessed as direct protection after 6 to 10 days. The assay is classed as functional. The method in brief:
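Bean plants grown at 22 ± 1 °C, 80 ± 10% RH. Compound in acetone/water (1:4 v/v) with Tween 20 (0.4 mg mL-1) was sprayed on leaves until moist at 100 to 0.001 mg L-1. One day later leaves were inoculated with U. appendiculatus uredospores (1 × 10^5 spores mL-1), held 24 h at 22 ± 2 °C and 100% RH, then moved to the growth room. Scored at 6, 8 and 10 days as MIC.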

In the next assay the test system is Cercospora beticola. In words: Antifungal activity against Cercospora beticola assessed as inhibition of radial growth on potato dextrose. Type of assay: functional, organism-based. The method, boiled down:
as §1

For assay [2], the target named is T1, Lanosterol 14-alpha demethylase (Mycosarcoma maydis) (UniProt P49602).
T1 sequence (whole entry): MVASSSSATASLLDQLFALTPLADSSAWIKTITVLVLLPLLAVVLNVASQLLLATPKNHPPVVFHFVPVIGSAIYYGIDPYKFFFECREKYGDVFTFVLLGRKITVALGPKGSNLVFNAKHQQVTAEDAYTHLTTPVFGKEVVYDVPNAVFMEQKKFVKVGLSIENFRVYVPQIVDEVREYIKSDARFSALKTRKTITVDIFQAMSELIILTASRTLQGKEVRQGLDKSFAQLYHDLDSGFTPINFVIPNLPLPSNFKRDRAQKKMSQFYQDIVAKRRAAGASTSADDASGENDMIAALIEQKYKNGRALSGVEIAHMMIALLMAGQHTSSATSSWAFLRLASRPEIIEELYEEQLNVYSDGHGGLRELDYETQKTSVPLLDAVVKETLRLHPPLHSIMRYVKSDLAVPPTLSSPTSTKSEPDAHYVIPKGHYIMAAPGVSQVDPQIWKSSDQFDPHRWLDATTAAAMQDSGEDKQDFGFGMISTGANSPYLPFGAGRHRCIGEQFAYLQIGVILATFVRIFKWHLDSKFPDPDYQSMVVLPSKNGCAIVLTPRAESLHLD
Briefly: Inhibition of 14alpha-demethylase Ustilago maydis ATCC 14826 assessed as reduction in ergosterol. The method in brief: (§2)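 Actively growing broth cultures of U. maydis ATCC 14826 were incubated 18 h with increasing compound concentrations. Sterols were then extracted and analysed, and 14α-demethyl and 14α-methyl sterols quantified.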

Another assay concerns Oculimacula yallundae. In words: Antifungal activity against Oculimacula yallundae assessed as inhibition of radial growth on potato dextrose. The assay is classed as functional, organism-based. The method in brief:
as §1

In the next assay the test system is Fusarium graminearum. Briefly: Antifungal activity against Fusarium graminearum assessed as inhibition of radial growth on potato dextrose. Type of assay: functional, organism-based. The method, boiled down: as §1
For assay [3], the system named is Podosphaera fuliginea. Briefly: Fungicidal activity against Podosphaera fuliginea inoculated in […] placed in growth room after 24 hr incubation assessed as direct protection after 6 to 10 days. Type of assay: functional.
Assay [4] concerns the target T1, Lanosterol 14-alpha demethylase (Mycosarcoma maydis). In words: Inhibition of 14alpha-demethylase Ustilago maydis ATCC 14826 assessed as reduction in ergosta-5,7-dien-3-ol. The method in brief:
as §2

The target in assay [5] is T2, Lanosterol 14-alpha demethylase (Mycosarcoma maydis, UniProt P49602).
T2 sequence (P49602 whole entry): T1 sequence (whole entry)
Briefly: Inhibition of 14alpha-demethylase Ustilago maydis ATCC 14826 assessed as reduction in 14alpha-methylfecosterol. The settings on record: read-out: I50 (converted). The method in brief: as §2

In assay [6] the test system is Ustilago maydis. In words: Antifungal activity against Ustilago maydis assessed as inhibition of radial growth on potato dextrose. Type of assay: functional, organism-based. The settings on record: Mycosarcoma maydis.
In assay [7] the target is T1, Lanosterol 14-alpha demethylase (Mycosarcoma maydis). Briefly: Inhibition of 14alpha-demethylase Ustilago maydis ATCC 14826 assessed as reduction in ergosterol at 20 mg/ml (reference value: 61%). Also on record: scale not given: the % may be the effect or the level left. The method, boiled down: as §2
Assay [8] shares this target. Briefly: Inhibition of 14alpha-demethylase Ustilago maydis ATCC 14826 assessed as reduction in obtusifoliol at 20 mg/ml (reference value: 0.7%). The arrangement: scale not given: the % may be the effect or the level left. The method in brief:
as §2

Assay [9] has the same target. In words: Inhibition of 14alpha-demethylase Ustilago maydis ATCC 14826 assessed as reduction in eburicol at 20 mg/ml (reference value: 3.4%). Also on record: scale not given: the % may be the effect or the level left. The method, boiled down:
as §2

Assay [10] shares this target. Briefly: Inhibition of 14alpha-demethylase Ustilago maydis ATCC 14826 assessed as reduction in 14alpha-methylfecosterol at 20 mg/ml (reference value: 0.4%). Also on record: scale not given: the % may be the effect or the level left. The method in brief:
as §2

Assay [11] has as its system Uromyces appendiculatus. Briefly: Fungicidal activity against Uromyces appendiculatus inoculated in Phaseolus vulgaris placed in growth room after 24 hr incubation assessed as disease cure after 24 hr of inoculation. Type of assay: functional. The method in brief: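 Bean rust curative test with the same plants, spray formulation (acetone/water 1:4 with Tween 20), 100 to 0.001 mg L-1 range and U. appendiculatus inoculum (1 × 10^5 spores mL-1). Compound applied 24 h after inoculation. Read-out expressed as MIC.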

Assay [12] concerns Ustilago maydis. In words: Antifungal activity against Ustilago maydis sporidia assessed as swollen, multicellular and branched sporidia at 0.25 to 50 mg/ml measured after 18 hr by light microscopy. Type of assay: functional, organism-based. The note with it: Mycosarcoma maydis. The method in brief: (§3)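 U. maydis sporidia grown in Coursen and Sisler broth and treated at 0.25 to 50 mg mL-1 for 18 h. Cell morphology and division examined by interference contrast (Nomarski) and fluorescence microscopy.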

Assay [13] deals with Ustilago maydis. Briefly: Antifungal activity against Ustilago maydis sporidia assessed as cell division at 0.25 to 50 mg/ml by light microscopy. Type of assay: functional, organism-based. The settings on record: Mycosarcoma maydis. The method, boiled down:
as §3

Assay [14] has as its system Podosphaera fuliginea. Briefly: Fungicidal activity against Podosphaera fuliginea inoculated in […] placed in growth room after 24 hr incubation assessed as disease cure after 24 hr of inoculation. The assay is classed as functional.

One may read the EC50 as the concentration needed to bring the measured effect to its halfway point. The MIC is the lowest concentration found to suppress growth. As to `C=CCOC[C@@H](Cn1cncn1)c1ccc(Cl)cc1Cl`, the EC50 with Bipolaris maydis was 0.18 µg/mL (≈ 0.577 µM); with Botrytis cinerea it was 1.5 µg/mL (≈ 4.8 µM); with Pyrenophora teres, 1.5 µg/mL (≈ 4.8 µM); in the assay on Cercospora beticola, under 0.1 µg/mL; in the assay on Oculimacula yallundae it was 0.28 µg/mL (≈ 0.897 µM); with Fusarium graminearum, 10 µg/mL (≈ 32 µM). In the assay on Ustilago maydis [6], the EC50 is 0.09 µg/mL (≈ 0.288 µM). In addition, the values for the MIC with Uromyces appendiculatus [1] and in the assay on Podosphaera fuliginea [3] were 25 µg/mL (≈ 80.1 µM) and 90 µg/mL (≈ 288 µM), respectively. In addition, the inhibition entry in assay [2] and in assay [4] was “Active” throughout. The IC50 in assay [5] is 897 nM.

Take `C=CCOCC(Cn1cncn1)c1ccc(Cl)cc1Cl` (racemic): the EC50 in the assay with Bipolaris maydis was 0.16 µg/mL (≈ 0.512 µM); with Botrytis cinerea, 1.5 µg/mL (≈ 4.8 µM); in the assay with Pyrenophora teres, 1.4 µg/mL (≈ 4.48 µM); in the assay on Cercospora beticola, 0.21 µg/mL (≈ 0.673 µM); in the assay on Oculimacula yallundae it was 0.29 µg/mL (≈ 0.929 µM); in the assay on Fusarium graminearum it was 8.5 µg/mL (≈ 27.2 µM). The EC50 in the assay on Ustilago maydis [6] turned out to be 0.22 µg/mL (≈ 0.705 µM). For the same compound, the MIC with Uromyces appendiculatus [1] came to 200 µg/mL (≈ 641 µM); with Podosphaera fuliginea [3], 30 µg/mL (≈ 96.1 µM); in the assay with Uromyces appendiculatus [11], 28 µg/mL (≈ 89.7 µM). In addition, the Activity in assay [7] was determined as 5.1%; in [8], 20.6%; in assay [9], 61.1%; in assay [10] it was 8.8%. For the same compound, the IC50 in [5] is 1730 nM.

Regarding `FC(F)C(F)(F)OCC(Cn1cncn1)c1ccc(Cl)cc1Cl` (configuration not stated) [TETRACONAZOLE], the EC50 is under 0.1 µg/mL with Bipolaris maydis; 1.2 µg/mL (≈ 3.22 µM) in the assay with Botrytis cinerea; 0.4 µg/mL (≈ 1.07 µM) in the assay on Pyrenophora teres; 0.12 µg/mL (≈ 0.322 µM) in the assay with Cercospora beticola; 0.45 µg/mL (≈ 1.21 µM) with Oculimacula yallundae; 4 µg/mL (≈ 10.7 µM) in the assay on Fusarium graminearum. For the same compound, the EC50 in the assay on Ustilago maydis [6] came out at 0.25 µg/mL (≈ 0.672 µM). The outcome in the assay with Ustilago maydis [12] and in the assay on Ustilago maydis [13] was Active. Also, the MIC worked out at 25 µg/mL (≈ 67.2 µM) in the assay with Uromyces appendiculatus [1], 0.9 µg/mL (≈ 2.42 µM) with Podosphaera fuliginea [14], 0.05 µg/mL (≈ 0.134 µM) in the assay with Podosphaera fuliginea [3] and 25 µg/mL (≈ 67.2 µM) in the assay on Uromyces appendiculatus [11].

For the compound `COc1ccc(COCC(Cn2cncn2)c2ccc(Cl)cc2Cl)cc1` (racemic), the concentration for a half-maximal effect (EC50) in the assay on Bipolaris maydis is 0.15 µg/mL (≈ 0.382 µM); in the assay with Botrytis cinerea, 1 µg/mL (≈ 2.55 µM); in the assay on Pyrenophora teres, 0.45 µg/mL (≈ 1.15 µM); in the assay with Cercospora beticola, 0.1 µg/mL (≈ 0.255 µM); in the assay on Oculimacula yallundae, 0.35 µg/mL (≈ 0.892 µM); in the assay on Fusarium graminearum, 10 µg/mL (≈ 25.5 µM). The half-maximal effective concentration (EC50) in the assay with Ustilago maydis [6] is 0.07 µg/mL (≈ 0.178 µM). Further, the MIC in the assay on Uromyces appendiculatus [1] worked out at 30 µg/mL (≈ 76.5 µM); in the assay on Podosphaera fuliginea [3], 35 µg/mL (≈ 89.2 µM); with Uromyces appendiculatus [11], 12 µg/mL (≈ 30.6 µM).

Consider `C=CCOC[C@H](Cn1cncn1)c1ccc(Cl)cc1Cl`, for which the EC50 in the assay with Bipolaris maydis was 0.2 µg/mL (≈ 0.641 µM); with Botrytis cinerea, 3 µg/mL (≈ 9.61 µM); in the assay on Pyrenophora teres it was 0.8 µg/mL (≈ 2.56 µM); with Cercospora beticola, 0.25 µg/mL (≈ 0.801 µM); in the assay on Oculimacula yallundae, 0.4 µg/mL (≈ 1.28 µM); in the assay with Fusarium graminearum it was 8.5 µg/mL (≈ 27.2 µM). Also, the EC50 in the assay on Ustilago maydis [6] was 0.22 µg/mL (≈ 0.705 µM). For the same compound, the MIC in the assay on Uromyces appendiculatus [1] and in the assay on Podosphaera fuliginea [3] was 100 µg/mL (≈ 320 µM) each time. The inhibition result in assay [2] and in [4] was “Active” in each case. The IC50 in [5] is 1990 nM.

(Values after ChEMBL document CHEMBL3045489, “Synthesis, fungicidal activity, and QSAR of a series of 2-dichlorophenyl-3-triazolylpropyl ethers” (J Agric Food Chem, 2000).)
